Measured values taken from ChEMBL document CHEMBL1156564, “2-Phenoxy-indan-1-one derivatives as acetylcholinesterase inhibitors: a study on the importance of modifications at the side chain on the activity” (Bioorg Med Chem, 2008).
Calls of active or inactive are those of the source. The rule behind the calls is not given here.

How the values were obtained:
Butyrylcholinesterase = Butyrylcholinesterase (Rattus norvegicus, UniProt Q9JKC1); experiment: Inhibition of BuchE in rat serum by Ellman's method; assay type: cell-free
In short: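 Modified Ellman assay with rat serum as BuChE source. Mixture of butyrylthiocholine iodide, sodium phosphate buffer pH 7.4, serum and tested compound at different concentrations, incubated 37 °C for 15 min.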

Rattus norvegicus = organism: Rattus norvegicus; experiment: Selectivity ratio of IC50 for BuchE in rat serum to IC50 for AchE in rat cortex; assay type: cell-free
In short: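 IC50 ratio from modified Ellman assays. BuChE from rat serum with butyrylthiocholine iodide. AChE from rat cortex homogenate, preincubated with isoOMPA (0.04 mmol/L) to block BuChE, with acetylthiocholine iodide. Each mixture held enzyme source, sodium phosphate buffer pH 7.4 and compound at different concentrations, incubated 37 °C for 15 min.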

Acetylcholinesterase = target: T1, Acetylcholinesterase (Rattus norvegicus, UniProt P37136); experiment: Inhibition of AchE in rat cortex by Ellman's method
T1 sequence (P37136 whole entry): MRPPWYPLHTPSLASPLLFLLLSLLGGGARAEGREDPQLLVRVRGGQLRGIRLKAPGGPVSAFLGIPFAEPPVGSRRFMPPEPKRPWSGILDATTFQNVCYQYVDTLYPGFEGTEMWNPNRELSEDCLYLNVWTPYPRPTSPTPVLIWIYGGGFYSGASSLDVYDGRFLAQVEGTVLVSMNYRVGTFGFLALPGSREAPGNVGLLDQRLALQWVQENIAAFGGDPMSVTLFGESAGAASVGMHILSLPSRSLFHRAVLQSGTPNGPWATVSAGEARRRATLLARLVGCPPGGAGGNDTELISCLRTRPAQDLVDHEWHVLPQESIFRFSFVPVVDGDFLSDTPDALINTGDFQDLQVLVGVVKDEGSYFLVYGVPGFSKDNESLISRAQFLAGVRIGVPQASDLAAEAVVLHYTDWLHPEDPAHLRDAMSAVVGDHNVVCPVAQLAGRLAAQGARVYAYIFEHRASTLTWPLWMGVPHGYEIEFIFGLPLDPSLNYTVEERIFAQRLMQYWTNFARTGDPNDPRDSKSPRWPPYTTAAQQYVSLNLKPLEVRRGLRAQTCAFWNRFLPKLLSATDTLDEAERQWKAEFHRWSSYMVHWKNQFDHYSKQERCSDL

PC-12 [1] = experiment: Neuroprotective activity against rat PC12 cells assessed as inhibition of H2O2-induced neurotoxicity at 0.5 uM after 2 hrs by MTT assay; assay type: functional, cell-based
In short: (§1)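 Undifferentiated PC12 cells were seeded at 5000 cells/well and cultured at 37 °C under 5% CO2. They were left to attach for 1 day before […] was added. 2 h later the cells were exposed to H2O2. Viability was read by MTT (0.25 mg/mL final, 4 h), with formazan dissolved in DMSO and OD read at 570 nm.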

PC-12 [2] = experiment: Neuroprotective activity in rat PC12 cells assessed as inhibition of H2O2-induced neurotoxicity at 0.1 uM after 2 hrs by MTT assay; assay type: functional, cell-based; in short: as §1

Sequence of Butyrylcholinesterase (Q9JKC1 whole entry): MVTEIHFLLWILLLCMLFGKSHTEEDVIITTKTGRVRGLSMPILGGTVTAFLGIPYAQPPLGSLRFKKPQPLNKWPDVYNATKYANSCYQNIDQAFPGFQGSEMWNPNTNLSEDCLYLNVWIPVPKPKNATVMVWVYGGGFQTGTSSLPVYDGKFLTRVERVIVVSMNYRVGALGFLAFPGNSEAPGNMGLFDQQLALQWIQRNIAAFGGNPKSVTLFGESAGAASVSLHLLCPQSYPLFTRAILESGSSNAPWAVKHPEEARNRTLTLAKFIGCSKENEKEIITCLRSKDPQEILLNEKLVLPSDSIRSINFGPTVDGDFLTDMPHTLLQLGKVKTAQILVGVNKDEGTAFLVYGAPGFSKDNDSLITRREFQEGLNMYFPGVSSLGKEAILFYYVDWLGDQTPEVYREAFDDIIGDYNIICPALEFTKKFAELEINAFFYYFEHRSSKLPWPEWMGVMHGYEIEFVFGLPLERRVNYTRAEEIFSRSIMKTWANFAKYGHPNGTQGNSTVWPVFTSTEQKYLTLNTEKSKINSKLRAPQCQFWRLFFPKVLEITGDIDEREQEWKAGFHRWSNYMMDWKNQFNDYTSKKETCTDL

SMILES: COc1cc2c(cc1OC)C(=O)C(Oc1ccc(CCN3CCCCC3)cc1)C2 (stereo not given)
- IC50 (Butyrylcholinesterase): 5110 nM
- Ratio IC50 (Rattus norvegicus): 102
- IC50 (Acetylcholinesterase): 50.2 nM

SMILES: COc1cc2c(cc1OC)C(=O)C(Oc1ccc(C(=O)CCCN3CCCCC3)cc1)C2 (stereo not given)
- IC50 (Butyrylcholinesterase): 8970 nM
- Ratio IC50 (Rattus norvegicus): 17
- IC50 (Acetylcholinesterase): 529 nM

SMILES: COc1cc2c(cc1OC)C(=O)C(Oc1ccc(C(=O)CCN3CCCCC3)cc1)C2 (stereo not given)
- IC50 (Butyrylcholinesterase): 3240 nM
- Ratio IC50 (Rattus norvegicus): 187
- IC50 (Acetylcholinesterase): 17.3 nM

SMILES: CCN(C)CC(=O)c1ccc(OC2Cc3cc(OC)c(OC)cc3C2=O)cc1 (stereo not given)
- IC50 (Butyrylcholinesterase): 588 nM
- Ratio IC50 (Rattus norvegicus): 18.6
- IC50 (Acetylcholinesterase): 31.6 nM

SMILES: COc1cc2c(cc1OC)C(=O)C(Oc1cccc(C(=O)CCN3CCCC3)c1)C2 (stereo not given)
- IC50 (Butyrylcholinesterase): 11100 nM
- Ratio IC50 (Rattus norvegicus): 13.3
- IC50 (Acetylcholinesterase): 832 nM

SMILES: CCN(C)CCC(=O)c1ccc(OC2Cc3cc(OC)c(OC)cc3C2=O)cc1 (stereo not given)
- IC50 (Butyrylcholinesterase): 4510 nM
- Ratio IC50 (Rattus norvegicus): 2440
- IC50 (Acetylcholinesterase): 1.85 nM

SMILES: CCN(C)CCc1cccc(OC2Cc3cc(OC)c(OC)cc3C2=O)c1 (stereo not given)
- IC50 (Butyrylcholinesterase): 8650 nM
- Ratio IC50 (Rattus norvegicus): 12.2
- IC50 (Acetylcholinesterase): 710 nM

SMILES: COc1cc2c(cc1OC)C(=O)C(Oc1ccc(CCCCN3CCCC3)cc1)C2 (stereo not given)
- IC50 (Butyrylcholinesterase): 3220 nM
- Ratio IC50 (Rattus norvegicus): 7.76
- IC50 (Acetylcholinesterase): 415 nM

SMILES: CCN(CC)CCc1ccc(OC2Cc3cc(OC)c(OC)cc3C2=O)cc1 (stereo not given)
- IC50 (Butyrylcholinesterase): 16600 nM
- Ratio IC50 (Rattus norvegicus): 394
- IC50 (Acetylcholinesterase): 42.1 nM

SMILES: COc1cc2c(cc1OC)C(=O)C(Oc1ccc(C(=O)CCCN3CCCC3)cc1)C2 (stereo not given)
- IC50 (Butyrylcholinesterase): 2930 nM
- Ratio IC50 (Rattus norvegicus): 47.2
- IC50 (Acetylcholinesterase): 62 nM

SMILES: COc1cc2c(cc1OC)C(=O)C(Oc1ccc(C(=O)CN3CCCC3)cc1)C2 (stereo not given)
- IC50 (Butyrylcholinesterase): 1720 nM
- Ratio IC50 (Rattus norvegicus): 7.2
- IC50 (Acetylcholinesterase): 240 nM

SMILES: CCN(CC)CCc1cccc(OC2Cc3cc(OC)c(OC)cc3C2=O)c1 (stereo not given)
- IC50 (Butyrylcholinesterase): 11100 nM
- Ratio IC50 (Rattus norvegicus): 5.31
- IC50 (Acetylcholinesterase): 2090 nM

SMILES: CCN(C)CCc1ccc(OC2Cc3cc(OC)c(OC)cc3C2=O)cc1 (stereo not given)
- IC50 (Butyrylcholinesterase): 22000 nM
- Ratio IC50 (Rattus norvegicus): 427
- IC50 (Acetylcholinesterase): 51.6 nM

SMILES: COc1cc2c(cc1OC)C(=O)C(CC1CCN(Cc3ccccc3)CC1)C2 (stereo not given)
- Activity (PC-12 [1]): Active
- Activity (PC-12 [2]): Active

SMILES: CCN(CC)CCCc1ccc(OC2Cc3cc(OC)c(OC)cc3C2=O)cc1 (stereo not given)
- IC50 (Butyrylcholinesterase): 3990 nM
- Ratio IC50 (Rattus norvegicus): 14.4
- IC50 (Acetylcholinesterase): 277 nM

SMILES: CCN(CC)CC(=O)c1ccc(OC2Cc3cc(OC)c(OC)cc3C2=O)cc1 (stereo not given)
- IC50 (Butyrylcholinesterase): 2430 nM
- Ratio IC50 (Rattus norvegicus): 8.7
- IC50 (Acetylcholinesterase): 280 nM

SMILES: CCN(CC)CCCC(=O)c1ccc(OC2Cc3cc(OC)c(OC)cc3C2=O)cc1 (stereo not given)
- IC50 (Butyrylcholinesterase): 37700 nM
- Ratio IC50 (Rattus norvegicus): 927
- IC50 (Acetylcholinesterase): 40.6 nM

SMILES: COc1cc2c(cc1OC)C(=O)C(Oc1ccc(CCCN3CCCCC3)cc1)C2 (stereo not given)
- IC50 (Butyrylcholinesterase): 2790 nM
- Ratio IC50 (Rattus norvegicus): 4.36
- IC50 (Acetylcholinesterase): 640 nM

SMILES: COc1cc2c(cc1OC)C(=O)C(Oc1cccc(CCN3CCCC3)c1)C2 (stereo not given)
- IC50 (Butyrylcholinesterase): 15400 nM
- Ratio IC50 (Rattus norvegicus): 8.69
- IC50 (Acetylcholinesterase): 1770 nM

SMILES: CCN(CC)CCCCc1ccc(OC2Cc3cc(OC)c(OC)cc3C2=O)cc1 (stereo not given)
- IC50 (Butyrylcholinesterase): 3260 nM
- Ratio IC50 (Rattus norvegicus): 6.77
- IC50 (Acetylcholinesterase): 481 nM

SMILES: CCN(CC)CCC(=O)c1ccc(OC2Cc3cc(OC)c(OC)cc3C2=O)cc1 (stereo not given)
- IC50 (Butyrylcholinesterase): 1520 nM
- Activity (PC-12 [1]): Active
- Ratio IC50 (Rattus norvegicus): 1950
- Activity (PC-12 [2]): Active
- IC50 (Acetylcholinesterase): 0.78 nM

SMILES: COc1cc2c(cc1OC)C(=O)C(Oc1ccc(CCCN3CCCC3)cc1)C2 (stereo not given)
- IC50 (Butyrylcholinesterase): 2340 nM
- Ratio IC50 (Rattus norvegicus): 11.2
- IC50 (Acetylcholinesterase): 209 nM

SMILES: CCN(CC)CCC(=O)c1cccc(OC2Cc3cc(OC)c(OC)cc3C2=O)c1 (stereo not given)
- IC50 (Butyrylcholinesterase): 1520 nM
- Ratio IC50 (Rattus norvegicus): 0.64
- IC50 (Acetylcholinesterase): 2370 nM

SMILES: COc1cc2c(cc1OC)C(=O)C(Oc1cccc(CCN3CCCCC3)c1)C2 (stereo not given)
- IC50 (Butyrylcholinesterase): 7000 nM
- Ratio IC50 (Rattus norvegicus): 4.52
- IC50 (Acetylcholinesterase): 1550 nM

SMILES: COc1cc2c(cc1OC)C(=O)C(Oc1ccc(C(=O)CCN3CCCC3)cc1)C2 (stereo not given)
- IC50 (Butyrylcholinesterase): 6040 nM
- Ratio IC50 (Rattus norvegicus): 1450
- IC50 (Acetylcholinesterase): 4.16 nM

SMILES: COc1cc2c(cc1OC)C(=O)C(Oc1ccc(CCN3CCCC3)cc1)C2 (stereo not given)
- IC50 (Butyrylcholinesterase): 30400 nM
- Ratio IC50 (Rattus norvegicus): 816
- IC50 (Acetylcholinesterase): 37.3 nM

SMILES: CCN(C)CCCC(=O)c1ccc(OC2Cc3cc(OC)c(OC)cc3C2=O)cc1 (stereo not given)
- IC50 (Butyrylcholinesterase): 26900 nM
- Ratio IC50 (Rattus norvegicus): 715
- IC50 (Acetylcholinesterase): 37.6 nM

SMILES: COc1cc2c(cc1OC)C(=O)C(Oc1ccc(C(=O)CN3CCCCC3)cc1)C2 (stereo not given)
- IC50 (Butyrylcholinesterase): 1660 nM
- Ratio IC50 (Rattus norvegicus): 4.57
- IC50 (Acetylcholinesterase): 364 nM
